Results from ChEMBL document CHEMBL2146421, “Synthesis and anticonvulsant activity of some new thiazolo[3,2-a][1,3]diazepine, benzo[d]thiazolo[5,2-a][12,6]diazepine and benzo[d]oxazolo[5,2-a][12,6]diazepine analogues” (Eur J Med Chem, 2011).

How the values were obtained:
Mus musculus [1] = experiment: Neurotoxicity in Swiss albino mouse assessed as effect on motor activity at 1.5 mmol/kg, ip after 30 mins; assay type: toxicity, organism-based; conditions: in vivo, 0.5 h
Outline: (§1)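 Motor activity measured with an activity meter at 0 and 30 min after i.p. dosing, zero time taken as 100%.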

Mus musculus [2] = experiment: Anticonvulsant activity in Swiss albino mouse assessed as protection against bicuculline-induced convulsion at 3.0 mmol/kg, ip […] measured for 30 mins; assay type: functional
Outline: (§2)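 Mice (6 per compound) dosed i.p.; 30 min later given bicuculline 1 mg/kg s.c. (freshly dissolved in 1 ml warmed 0.1 N HCl, made up with 0.9% NaCl), then observed 30 min; percentage anticonvulsion (animals protected) calculated. Dose-response runs used 10 animals per dose.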

Mus musculus [3] = experiment: Neurotoxicity in Swiss albino mouse assessed as inability to climb up backwards in a glass tube within 30 seconds at 0.75 mmol/kg, ip measured after 15 and 25 mins by Chimney test; assay type: toxicity, organism-based; conditions: in vivo
Outline: (§3)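 Chimney test: 15 and 25 min after i.p. dosing (3.0, 1.5, 0.75, 0.375 mmol/kg), inability of mice to climb backwards up a glass tube 25 cm long, 3 cm inner diameter, within 30 s recorded as neurological deficit.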

Mus musculus [4] = experiment: Anticonvulsant activity in Swiss albino mouse assessed as protection against pentylenetetrazole-induced convulsion at 0.37 mmol/kg, ip treated 30 mins before pentylenetetrazole measured for 30 mins
Mus musculus [5] = experiment: Anticonvulsant activity in Swiss albino mouse assessed as protection against bicuculline-induced convulsion at 0.37 mmol/kg, ip […] measured for 30 mins; assay type: functional; outline: as §2
Mus musculus [6] = experiment: Anticonvulsant activity in Swiss albino mouse assessed as protection against pentylenetetrazole-induced convulsion at 0.75 mmol/kg, ip treated after 30 mins of pentylenetetrazole measured for 30 mins; assay type: functional
Mus musculus [7] = experiment: Hypnotic activity in Swiss albino mouse assessed as righting reflex at 3 mmol/kg, ip; assay type: ADME, organism-based; conditions: in vivo
Mus musculus [8] = experiment: Anticonvulsant activity in Swiss albino mouse assessed as protection against maximal electroshock-induced convulsion at 1.5 mmol/kg, ip […]; assay type: functional
Outline: (§4)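 Test compound given i.p. to mice; 30 min later, electric shock was applied through the ears while the mice were hand-restrained. The mice were then released to observe the maximal seizure. Each dose was tested in 10 animals and the percentage protected was recorded.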

Mus musculus [9] = experiment: Anticonvulsant activity in Swiss albino mouse assessed as protection against maximal electroshock-induced convulsion at 0.75 mmol/kg, ip […]; assay type: functional
Outline: (§5)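 Test agent given i.p. to mice; 30 min later electric shock applied through the ears, animals released immediately to observe maximal seizure; percentage protected recorded (10 animals per dose in dose-response runs).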

Mus musculus [10] = experiment: Hypnotic activity in Swiss albino mouse assessed as righting reflex at 1.5 mmol/kg, ip; assay type: ADME, organism-based; conditions: in vivo
[11] = Toxicity in Swiss albino mouse assessed as mortality at 3 mmol/kg, ip measured 7 to 11 mins before pentylenetetrazole challenge; assay type: organism-based; conditions: in vivo, read-out: Activity
Outline: (§6)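 Compounds given i.p. at 3.0, 1.5, 0.75 and 0.375 mmol/kg to 6 mice per compound. Deaths occurring before the PTZ injection were recorded. PTZ (83 mg/kg s.c.) followed 30 min after compound dosing.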

Mus musculus [12] = experiment: Neurotoxicity in Swiss albino mouse assessed as inability to climb up backwards in a glass tube within 30 seconds at 3 mmol/kg, ip measured after 15 and 25 mins by Chimney test; assay type: toxicity, organism-based; conditions: in vivo; outline: as §3
[13] = Toxicity in Swiss albino mouse assessed as mortality at 0.75 mmol/kg, ip measured 7 to 11 mins before pentylenetetrazole challenge; assay type: organism-based; conditions: in vivo, read-out: Activity; outline: as §6
Mus musculus [14] = experiment: Anticonvulsant activity in Swiss albino mouse assessed as protection against pentylenetetrazole-induced convulsion at 1.5 mmol/kg, ip treated after 30 mins of pentylenetetrazole measured for 30 mins; assay type: functional
[15] = Toxicity in Swiss albino mouse assessed as mortality at 1.5 mmol/kg, ip measured 7 to 11 mins before pentylenetetrazole challenge; assay type: organism-based; conditions: in vivo, read-out: Activity; outline: as §6
[16] = Therapeutic index, ratio of LD50 for Swiss albino mouse to ED50 for anticonvulsant activity in Swiss albino mouse; assay type: organism-based; conditions: in vivo, read-out: Ratio LD50/ED50
Outline: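 TI was calculated as LD50/ED50. ED50 came from dose-response curves in 10 mice per dose. LD50 was determined by the Spearman–Karber method, with doses at equal logarithmic intervals.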

Mus musculus [17] = experiment: Anticonvulsant activity in Swiss albino mouse assessed as protection against bicuculline-induced convulsion at 1.5 mmol/kg, ip […] measured for 30 mins; assay type: functional; outline: as §2
Mus musculus [18] = experiment: Neurotoxicity in Swiss albino mouse assessed as effect on motor activity at 0.75 mmol/kg, ip after 30 mins; assay type: toxicity, organism-based; conditions: in vivo, 0.5 h; outline: as §1
Mus musculus [19] = experiment: Neurotoxicity in Swiss albino mouse assessed as effect on motor activity at 3 mmol/kg, ip after 30 mins; assay type: toxicity, organism-based; conditions: in vivo, 0.5 h; outline: as §1
[20] = Toxicity in Swiss albino mouse by Spearman-Karber method; assay type: organism-based; conditions: in vivo
Outline: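 LD50 in mice was determined by the Spearman–Karber method, with doses chosen at equal logarithmic intervals. 95% confidence limits were reported.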

Mus musculus [21] = experiment: Anticonvulsant activity in Swiss albino mouse assessed as protection against bicuculline-induced convulsion at 0.75 mmol/kg, ip […] measured for 30 mins; assay type: functional; outline: as §2
Mus musculus [22] = species on record: Mus musculus; experiment: Protective index, ratio of TD50 for Swiss albino mouse to ED50 for anticonvulsant activity in Swiss albino mouse; assay type: functional
Outline: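 TD50 (median sedative dose) divided by ED50 (median effective dose), from dose-response curves at 10 mice per dose; 95% confidence limits given.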

Mus musculus [23] = experiment: Anticonvulsant activity in Swiss albino mouse assessed as protection against pentylenetetrazole-induced convulsion at 3 mmol/kg, ip treated after 30 mins of pentylenetetrazole measured for 30 mins; assay type: functional
Mus musculus [24] = experiment: Anticonvulsant activity in Swiss albino mouse assessed as protection against maximal electroshock-induced convulsion at 3.0 mmol/kg, ip […]; assay type: functional; outline: as §5
Mus musculus [25] = experiment: Hypnotic activity in Swiss albino mouse assessed as righting reflex at 0.75 mmol/kg, ip; assay type: ADME, organism-based; conditions: in vivo
Mus musculus [26] = experiment: Anticonvulsant activity in Swiss albino mouse assessed as protection against picrotoxin-induced convulsion at 1.5 mmol/kg, ip […] measured for 30 mins; assay type: functional
Outline: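 Test compound given i.p.; 30 min later, picrotoxin 3.15 mg/kg s.c. was injected. Picrotoxin was freshly dissolved in 1 ml warmed 0.1 N HCl and made up with 0.9% NaCl. Each dose was tested in 10 animals and the percentage of mice protected from clonic convulsions was recorded.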

Mus musculus [27] = experiment: Anticonvulsant activity in ip dosed Swiss albino mouse assessed as protection against maximal electroshock-induced convulsion; assay type: functional; outline: as §5
[28] = Toxicity in ip dosed Swiss albino mouse assessed as sedative effect; assay type: organism-based; conditions: in vivo
Mus musculus [29] = experiment: Anticonvulsant activity in Swiss albino mouse assessed as protection against maximal electroshock-induced convulsion at 0.37 mmol/kg, ip […]; assay type: functional; outline: as §4
Mus musculus [30] = experiment: Neurotoxicity in Swiss albino mouse assessed as inability to climb up backwards in a glass tube within 30 seconds at 1.5 mmol/kg, ip measured after 15 and 25 mins by Chimney test; assay type: toxicity, organism-based; conditions: in vivo; outline: as §3
Mus musculus [31] = experiment: Neurotoxicity in Swiss albino mouse assessed as inability to climb up backwards in a glass tube within 30 seconds at 0.37 mmol/kg, ip measured after 15 and 25 mins by Chimney test; assay type: toxicity, organism-based; conditions: in vivo; outline: as §3
Mus musculus [32] = experiment: Anticonvulsant activity in Swiss albino mouse assessed as protection against pentylenetetrazole-induced convulsion at 0.375 mmol/kg, ip treated after 30 mins of pentylenetetrazole measured for 30 mins; assay type: functional
Mus musculus [33] = experiment: Neurotoxicity in Swiss albino mouse assessed as effect on motor activity at 0.375 mmol/kg, ip after 30 mins; assay type: toxicity, organism-based; conditions: in vivo, 0.5 h; outline: as §1
Mus musculus [34] = experiment: Hypnotic activity in Swiss albino mouse assessed as righting reflex at 0.375 mmol/kg, ip; assay type: ADME, organism-based; conditions: in vivo
Mus musculus [35] = experiment: Neurotoxicity in Swiss albino mouse assessed as inability to climb up backwards in a glass tube within 30 seconds at 0.375 mmol/kg, ip measured after 15 and 25 mins by Chimney test; assay type: toxicity, organism-based; conditions: in vivo; outline: as §3
[36] = Toxicity in Swiss albino mouse assessed as mortality at 0.375 mmol/kg, ip measured 7 to 11 mins before pentylenetetrazole challenge; assay type: organism-based; conditions: in vivo, read-out: Activity; outline: as §6

O=C1CCCN2C(=N1)Oc1ccc(Cl)cc12
Activity (Mus musculus [1]): 50% | Activity (Mus musculus [2]): 100% | Activity (Mus musculus [3]): 17% | Activity (Mus musculus [4]): 0% | Activity (Mus musculus [5]): 0% | Activity (Mus musculus [6]): 33% | Activity (Mus musculus [7]): 17% | Activity (Mus musculus [8]): 10% | Activity (Mus musculus [9]): 0% | Activity (Mus musculus [10]): 0% | mortality [11]: 0% | Activity (Mus musculus [12]): 100% | mortality [13]: 0% | Activity (Mus musculus [14]): 67% | mortality [15]: 0% | selectivity ratio [16]: 2.14 | Activity (Mus musculus [17]): 50% | Activity (Mus musculus [18]): 33% | Activity (Mus musculus [19]): 80% | LD50 [20]: 537 mg/kg | Activity (Mus musculus [21]): 20% | Ratio TD50/ED50 (Mus musculus [22]): 1.41 | Activity (Mus musculus [23]): 100% | Activity (Mus musculus [24]): 70% | Activity (Mus musculus [25]): 0% | Activity (Mus musculus [26]): 40% | ED50 (Mus musculus [27]): 251 mg/kg | TD50 [28]: 355 mg/kg | Activity (Mus musculus [29]): 0% | Activity (Mus musculus [30]): 50% | Activity (Mus musculus [31]): 0%

O=C1CCCN2C(=N1)Sc1ccccc12
Activity (Mus musculus [1]): 0% | Activity (Mus musculus [6]): 0% | Activity (Mus musculus [10]): 0% | Activity (Mus musculus [14]): 70% | mortality [15]: 0% | Activity (Mus musculus [30]): 0% | Activity (Mus musculus [32]): 0%

O=C1CCCN2C=CSC2=N1
Activity (Mus musculus [1]): 0% | Activity (Mus musculus [10]): 0% | Activity (Mus musculus [14]): 0% | mortality [15]: 33% | Activity (Mus musculus [30]): 0%

O=C1CCCN2C=C(Br)SC2=N1
Activity (Mus musculus [1]): 12% | Activity (Mus musculus [3]): 40% | Activity (Mus musculus [33]): 15% | Activity (Mus musculus [34]): 0% | Activity (Mus musculus [6]): 0% | Activity (Mus musculus [10]): 30% | Activity (Mus musculus [35]): 10% | mortality [13]: 0% | Activity (Mus musculus [14]): 30% | mortality [15]: 0% | mortality [36]: 0% | Activity (Mus musculus [18]): 13% | Activity (Mus musculus [25]): 0% | Activity (Mus musculus [30]): 80% | Activity (Mus musculus [32]): 0%
